In ChEMBL document CHEMBL3232997, “Synthesis and biological evaluation of a series of benzoxazole/benzothiazole-containing 2,3-dihydrobenzo[b][1,4]dioxine derivatives as potential antidepressants” (Bioorg Med Chem Lett, 2014):
pKi: −log10 of the molar value. Blank lines part the entries; values can stand above or below the compound they belong to. Activity calls are given as the source filed them. The rule behind the calls is not given here.

Key:
[1] = target: T1, 5-hydroxytryptamine receptor 1A (Rattus norvegicus, UniProt P19327); assay: Displacement of [3H]8-OH-DPAT from rat cerebral cortex 5-HT1A receptor after 30 mins by liquid scintillation counting; format: tissue-based
T1 sequence (P19327 whole entry): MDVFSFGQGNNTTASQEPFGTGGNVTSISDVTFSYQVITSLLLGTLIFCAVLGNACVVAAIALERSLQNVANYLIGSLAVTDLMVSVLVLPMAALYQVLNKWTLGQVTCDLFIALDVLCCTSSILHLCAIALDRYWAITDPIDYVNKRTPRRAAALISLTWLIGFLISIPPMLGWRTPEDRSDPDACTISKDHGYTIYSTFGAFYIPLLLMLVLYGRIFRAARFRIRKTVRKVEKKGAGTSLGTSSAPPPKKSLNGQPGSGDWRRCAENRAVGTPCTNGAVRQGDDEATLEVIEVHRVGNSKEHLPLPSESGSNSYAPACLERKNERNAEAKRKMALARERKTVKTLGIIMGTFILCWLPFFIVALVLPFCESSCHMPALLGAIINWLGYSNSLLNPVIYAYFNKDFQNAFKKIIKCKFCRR
Summary of the method: (§1)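 Competition binding on rat cerebral cortex homogenates. 5-HT1A was labelled with [3H]-8-hydroxy-2-(di-n-propylamino)tetralin and 5-HT2A with [3H]ketanserine. The method followed a previously reported procedure. Ki values are reported as mean ± SEM.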

[2] = target: 5-hydroxytryptamine receptor 2A (Rattus norvegicus, UniProt P14842); assay: Displacement of [3H]-ketanserin from rat cerebral cortex 5-HT2A receptor after 30 mins by liquid scintillation counting; format: tissue-based; summary of the method: as §1
Chain of 5-hydroxytryptamine receptor 2A (P14842 whole entry): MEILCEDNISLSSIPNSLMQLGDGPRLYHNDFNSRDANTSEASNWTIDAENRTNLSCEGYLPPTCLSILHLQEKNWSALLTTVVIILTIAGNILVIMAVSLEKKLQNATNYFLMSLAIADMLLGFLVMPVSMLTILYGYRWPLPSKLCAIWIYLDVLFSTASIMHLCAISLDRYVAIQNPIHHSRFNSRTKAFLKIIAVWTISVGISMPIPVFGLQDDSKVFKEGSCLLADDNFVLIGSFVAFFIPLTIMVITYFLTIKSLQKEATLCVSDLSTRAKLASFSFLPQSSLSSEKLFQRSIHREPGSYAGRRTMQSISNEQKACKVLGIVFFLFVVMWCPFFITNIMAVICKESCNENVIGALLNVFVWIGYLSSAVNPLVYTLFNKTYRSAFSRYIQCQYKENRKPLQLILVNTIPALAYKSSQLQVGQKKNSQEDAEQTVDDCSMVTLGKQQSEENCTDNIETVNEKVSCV

Mus musculus [3] = assay: Antidepressant activity in Kunming mouse assessed as decrease in immobility time at 40 mg/kg, po by forced swimming test; format: functional, organism-based; set-up: dose 40 mg/kg
Mus musculus [4] = assay: Antidepressant activity in Kunming mouse assessed as decrease in immobility time at 40 mg/kg, po by tail suspension test; format: functional, organism-based; set-up: dose 40 mg/kg
Mus musculus [5] = assay: Toxicity in Kunming mouse assessed as locomotor activity at 10 mg/kg, po measured for 10 mins (reference value: 1165 +/- 263 cm); format: organism-based; set-up: dose 10 mg/kg, route oral; conditions: in vivo
Summary of the method: (§2)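 Mice were given test compound orally, with a vehicle-treated group as control. Locomotor activity was recorded for 10 min and reported as distance travelled (cm). Values are mean ± SEM, n = 10 per group. The test was used to rule out false positives in the swim and tail-suspension tests.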

Mus musculus [6] = assay: Antidepressant activity in po dosed Kunming mouse assessed as decrease in immobility time by forced swimming test; format: functional
Mus musculus [7] = assay: Toxicity in Kunming mouse assessed as locomotor activity at 40 mg/kg, po measured for 10 mins (reference value: 1165 +/- 263 cm); format: organism-based; set-up: dose 40 mg/kg, route oral; conditions: in vivo; summary of the method: as §2
Mus musculus [8] = assay: Toxicity in Kunming mouse assessed as locomotor activity at 100 mg/kg, po measured for 10 mins (reference value: 1165 +/- 263 cm); format: organism-based; set-up: dose 100 mg/kg, route oral; conditions: in vivo; summary of the method: as §2

Compound: c1ccc(C2Oc3ccccc3OC2COCCCCN2CCC(c3nc4ccccc4s3)CC2)cc1 (stereo not given)
pKi [1]: 7.51
pKi [2]: 7.62
Decrease in immobility time (Mus musculus [3]): Active
antidepressant activity (active/inactive) (Mus musculus [4]): Active

Compound: O=C(NCCN1CCC(c2nc3ccccc3o2)CC1)C1COc2ccccc2O1 (stereo not given)
pKi [1]: 7.12
pKi [2]: 7.06

Compound: c1ccc(C2Oc3ccccc3OC2COCCCN2CCC(c3nc4ccccc4s3)CC2)cc1 (stereo not given)
pKi [1]: 6.87
pKi [2]: 7.72
Decrease in immobility time (Mus musculus [3]): Active
antidepressant activity (active/inactive) (Mus musculus [4]): Active

Compound: CN(C)CCCN1c2ccccc2CCc2ccccc21 [IMIPRAMINE]
Activity (Mus musculus [5]): 1248 cm

Compound: CC1Oc2ccccc2OC1COCCCN1CCC(c2nc3ccccc3s2)CC1 (stereo not given)
pKi [1]: 6.99
pKi [2]: 6.88

Compound: c1ccc(C2Oc3ccccc3OC2COCCCCCN2CCC(c3nc4ccccc4s3)CC2)cc1 (stereo not given)
pKi [1]: 6.88
pKi [2]: 6.83

Compound: c1ccc(C2Oc3ccccc3OC2COCCCCCN2CCC(c3nc4ccccc4o3)CC2)cc1 (stereo not given)
pKi [1]: 6.97
pKi [2]: 9.13

Continued, in another order:

pKi [1]: 6.82
pKi [2]: 8.09
Compound: CC1Oc2ccccc2OC1COCCCN1CCC(c2nc3ccccc3o2)CC1 (stereo not given)

pKi [1]: 7.29
pKi [2]: 8.39
Compound: c1ccc(C2Oc3ccccc3OC2COCCCN2CCC(c3nc4ccccc4o3)CC2)cc1 (stereo not given)
Decrease in immobility time (Mus musculus [3]): Active
antidepressant activity (active/inactive) (Mus musculus [4]): Active

pKi [1]: 7.07
pKi [2]: 7.05
Compound: O=C(NCCCN1CCC(c2nc3ccccc3s2)CC1)C1COc2ccccc2O1 (stereo not given)
Decrease in immobility time (Mus musculus [3]): Active
antidepressant activity (active/inactive) (Mus musculus [4]): Active

pKi [1]: 7.04
pKi [2]: 7.55
Compound: c1ccc2c(c1)OCC(COCCCN1CCC(c3nc4ccccc4s3)CC1)O2 (stereo not given)

pKi [1]: 6.92
pKi [2]: 7.52
Compound: c1ccc2c(c1)OCC(COCCCN1CCC(c3nc4ccccc4o3)CC1)O2 (stereo not given)

pKi [1]: 7.77
pKi [2]: 9.15
Compound: c1ccc(C2Oc3ccccc3OC2COCCCCN2CCC(c3nc4ccccc4o3)CC2)cc1 (stereo not given)
Decrease in immobility time (Mus musculus [3]): Active
antidepressant activity (active/inactive) (Mus musculus [4]): Active
ED50 (Mus musculus [6]): 39 mg/kg
Activity (Mus musculus [5]): 1180 cm
Activity (Mus musculus [7]): 1114 cm
Activity (Mus musculus [8]): 1150 cm

pKi [1]: 7.03
pKi [2]: 6.95
Compound: O=C(NCCN1CCC(c2nc3ccccc3s2)CC1)C1COc2ccccc2O1 (stereo not given)

pKi [1]: 7.08
pKi [2]: 7.06
Compound: O=C(NCCCN1CCC(c2nc3ccccc3o2)CC1)C1COc2ccccc2O1 (stereo not given)
Decrease in immobility time (Mus musculus [3]): Active
antidepressant activity (active/inactive) (Mus musculus [4]): Active
